ChEMBL document CHEMBL3244156, “Analgesic and tranquilizing activity of 5,8-disubstituted 1-tetralone Mannich bases” (1977)
Activity calls are given as the source filed them. The calls are words filed in the database; no cut-off is given here.

Experiments:
Mus musculus [1] = assay: Analgesic activity in mouse at 10 mg/kg, ip after 2 hrs by hot plate assay; assay type: functional; conditions: route intraperitoneal
Procedure, shortened: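 Mice dropped into a glass cylinder on an aluminum plate held at 57 °C. Timed from foot contact to first hind-foot flick, with a 10-s limit. Observed 0.5 and 2 h after treatment. Value is % of mice failing to react within the limit. At least ten mice per dose.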

Rattus norvegicus [2] = assay: Analgesic activity in rat assessed as median foot shock required to elicit flinch-jump at 17.8 mg/kg, po after 2 hrs; assay type: functional
Rattus norvegicus [3] = species: Rattus norvegicus; assay: Induction of tolerance development in rat assessed as median foot shock required to elicit flinch-jump; assay type: functional, organism-based
Canis familiaris = assay: Analgesic activity in dog assessed as rippling of skin at 1.62 mg/kg, sc after 2 hrs by radiant heat assay; assay type: functional, Canis lupus familiaris; conditions: route subcutaneous
Procedure, shortened: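 Dogs held in a harness with a shaved mid-back patch placed under a concealed radiant heat source. Endpoint is the latency from heat onset to skin "rippling". Baseline latency measured in each dog, then retested at 0.5 and 2 h after dosing. Result expressed as % of control.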

Mus musculus [4] = assay: Analgesic activity in mouse assessed as tail-flick latency period at 10 mg/kg, ip after 2 hrs by tail flick test; assay type: functional; conditions: route intraperitoneal

CN1CC[C@]23c4c5ccc(O)c4O[C@H]2[C@@H](O)C=C[C@H]3[C@H]1C5 [MORPHINE]
Activity (Mus musculus [1]): 70% | Activity (Rattus norvegicus [2]): 1.2% | Activity (Rattus norvegicus [3]): Active | Activity (Canis familiaris): 155% | Activity (Mus musculus [4]): 80%
